pIC50: −log10 of the molar value.

Drawing on ChEMBL document CHEMBL3877296, “Design, synthesis, and biological evaluation of novel alkylsulfanyl-1,2,4-triazoles as cis-restricted combretastatin A-4 analogues” (Eur J Med Chem, 2017), this text covers IC50 and inhibition for 32 compounds.

Assay [1] can be described thus: Cytotoxicity against human HT-29 cells assessed as growth inhibition after 48 hrs by MTT assay. Type of assay: functional, cell-based. The settings on record: HT-29, 48 h. A digest of the protocol:
(§1)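 Cells were kept in DMEM with 10% FBS and seeded at 5000 cells/well, then attached for 24 h at 37 °C. Compounds came from 20 mM DMSO stocks, serially diluted in medium, with 0.1% DMSO as vehicle control. After 48 h at 37 °C, MTT (5 mg/mL) was added for 4 h, formazan dissolved in DMSO and A570 read. IC50 was fitted from % inhibition versus control, mean of three independent experiments.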

A short description of assay [2]: Cytotoxicity against human HepG2 cells assessed as growth inhibition after 48 hrs by MTT assay. Type of assay: functional, cell-based. The settings on record: HepG2, 48 h. In outline:
as §1
(Formazan colour is commonly taken as a measure of viable cells.)

A short description of assay [3]: Cytotoxicity against human PC3 cells assessed as growth inhibition after 48 hrs by MTT assay. Type of assay: functional, cell-based. The settings on record: PC-3, 48 h. A digest of the protocol:
as §1

Assay [4] can be described thus: Cytotoxicity against human HCT116 cells assessed as growth inhibition after 48 hrs by MTT assay. The settings on record: HCT-116, 48 h. Type of assay: functional, cell-based. A digest of the protocol:
as §1

The species entered for the next assay is Sus scrofa. In words: Inhibition of porcine brain tubulin polymerization at 10 uM in presence of GTP by spectrophotometric method relative to control. A digest of the protocol: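 Tubulin was purified from pig brain microtubule protein by three temperature-driven assembly/disassembly cycles, then phosphocellulose chromatography. Polymerization ran in PEM buffer (100 mM PIPES, 1 mM MgCl2, 1 mM EGTA) with 1 mM GTP and 5% glycerol at 37 °C, followed by light scattering at 340 nm. Percent inhibition came from plateau absorbance, with a DMSO negative control and a CA-4 reference run the same day.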

Take `COc1ccc(CSc2nnc(-c3cc(OC)c(OC)c(OC)c3)n2-c2ccc(OC)cc2)cc1`: the negative logarithm of the IC50 (pIC50) in assay [1] is less than 4.22; in assay [2], 4.39; in assay [3] it was 4.39; in assay [4], 4.30. The inhibition in the assay filed under Sus scrofa was 29%.
For the compound `CCSc1nnc(-c2cc(OC)c(OC)c(OC)c2)n1-c1ccc(OC)cc1`, the negative logarithm of the IC50 (pIC50) is less than 4.22 in assay [1], less than 4.22 in assay [2], 4.24 in assay [3] and less than 4.22 in assay [4].
Take `COc1ccc(-n2c(SCC(=O)c3ccc(OC)c(O)c3)nnc2-c2cc(OC)c(OC)c(OC)c2)cc1`: the pIC50 in assay [1], in assay [2], in assay [3] and in assay [4] was less than 4.22 throughout.
On to `COc1ccc(-n2c(SCc3ccc(C)cc3)nnc2-c2cc(OC)c(OC)c(OC)c2)cc1`, for which the pIC50 was less than 4.22 in assay [1], 4.50 in assay [2], 4.25 in assay [3] and 4.48 in assay [4]. In the assay listed under Sus scrofa, the inhibition was 15%.
On to `COc1ccc(C(=O)CSc2nnc(-c3cc(OC)c(OC)c(OC)c3)n2-c2ccc(N(C)C)cc2)cc1`, for which the pIC50 is 4.19 in assay [1], 4.73 in assay [2], 4.66 in assay [3] and less than 4.22 in assay [4]. Also, the inhibition in the assay filed under Sus scrofa worked out at 38%.
Taken in the same sequence, the figures for `COc1ccc(-n2c(SCC(=O)C3CC3)nnc2-c2cc(OC)c(OC)c(OC)c2)cc1` were less than 4.22, less than 4.22, 4.43, less than 4.22 and 36%.
As to `COc1ccc(-n2c(SCc3ccc(F)cc3)nnc2-c2cc(OC)c(OC)c(OC)c2)cc1`, the negative-log IC50 (pIC50) in assay [1] was 4.29; in assay [2], 4.46; in assay [3] it was 4.46; in assay [4] it was 4.41.
As to `CCOC(=O)CSc1nnc(-c2cc(OC)c(OC)c(OC)c2)n1-c1ccc(OC)cc1`, the pIC50 in assay [1], in assay [2], in assay [3] and in assay [4] was less than 4.22 in each case.
As for `COc1cc(-c2nnc(SCC(=O)c3ccccc3)n2-c2ccc(N(C)C)cc2)cc(OC)c1OC`, the pIC50 in assay [1] is 4.35; in assay [2], 4.72; in assay [3], 4.41; in assay [4] it was 4.37. Besides, in the assay listed under Sus scrofa, the inhibition stood at 16%.
On to `COc1ccc(-n2c(SC)nnc2-c2cc(OC)c(OC)c(OC)c2)cc1`, for which the pIC50 in assay [1], in assay [2], in assay [3] and in assay [4] was less than 4.22 throughout.
As to `COc1ccc(CSc2nnc(-c3cc(OC)c(OC)c(OC)c3)n2-c2ccc(N(C)C)cc2)cc1`, the pIC50 in assay [1] was less than 4.22; in assay [2], less than 4.22; in assay [3], less than 4.22; in assay [4] it was 5.94. Also, the inhibition in the assay filed under Sus scrofa was 49%.
On to `COc1cc(-c2nnc(SCC(=O)C3CC3)n2-c2ccc(N(C)C)cc2)cc(OC)c1OC`, for which the pIC50 in assay [1] was less than 4.22; in assay [2], less than 4.22; in assay [3], 4.34; in assay [4], less than 4.22.
As to `COc1cc(-c2nnc(SCc3ccc(C)cc3)n2-c2ccc(N(C)C)cc2)cc(OC)c1OC`, the pIC50 in assay [1] was 4.56; in assay [2] it was less than 4.22; in assay [3], 4.43; in assay [4], less than 4.22. Also, the inhibition in the assay filed under Sus scrofa is 21%.
On to `COc1ccc(NC(=O)CSc2nnc(-c3cc(OC)c(OC)c(OC)c3)n2-c2ccc(OC)cc2)cc1`, for which the pIC50 is 4.34 in assay [1], less than 4.22 in assay [2], 4.59 in assay [3] and less than 4.22 in assay [4]. Also, the inhibition in the assay listed under Sus scrofa is 10%.
Take `COc1ccc(-n2c(SCC(=O)c3ccc4ccccc4c3)nnc2-c2cc(OC)c(OC)c(OC)c2)cc1`: the negative logarithm of the IC50 (pIC50) in assay [1] is 4.27; in assay [2] it was less than 4.22; in assay [3] it was less than 4.22; in assay [4], less than 4.22.
In the case of `COc1ccc(-n2c(SCC(=O)c3ccccc3)nnc2-c2cc(OC)c(OC)c(OC)c2)cc1`, the pIC50 in assay [1] was less than 4.22; in assay [2], 4.79; in assay [3], less than 4.22; in assay [4], less than 4.22.
In the case of `COc1cc(-c2nnc(SCC(=O)Nc3ccc(Cl)cc3)n2-c2ccc(N(C)C)cc2)cc(OC)c1OC`, the pIC50 in assay [1] is less than 4.22; in assay [2], less than 4.22; in assay [3] it was less than 4.22; in assay [4] it was 4.41. The inhibition in the assay listed under Sus scrofa was 17%.
On to `COc1cc(-c2nnc(SC)n2-c2ccc(N(C)C)cc2)cc(OC)c1OC`, for which the pIC50 in assay [1], in assay [2], in assay [3] and in assay [4] was less than 4.22 each time.
In the case of `COc1ccc(NC(=O)CSc2nnc(-c3cc(OC)c(OC)c(OC)c3)n2-c2ccc(N(C)C)cc2)cc1`, the negative-log IC50 (pIC50) in assay [1] was 4.29; in assay [2], less than 4.22; in assay [3] it was 4.25; in assay [4], less than 4.22.
Consider `COc1ccc(-n2c(SCc3ccccc3)nnc2-c2cc(OC)c(OC)c(OC)c2)cc1`, for which the negative logarithm of the IC50 (pIC50) in assay [1] was less than 4.22; in assay [2] it was less than 4.22; in assay [3], 4.47; in assay [4], 4.37. Moreover, the inhibition in the assay filed under Sus scrofa is 16%.
With `CCOC(=O)CSc1nnc(-c2cc(OC)c(OC)c(OC)c2)n1-c1ccc(N(C)C)cc1`, the pIC50 in assay [1] is 4.54; in assay [2] it was less than 4.22; in assay [3] it was less than 4.22; in assay [4], less than 4.22.
On to `COc1ccc(-n2c(SCC(=O)c3ccc(F)cc3)nnc2-c2cc(OC)c(OC)c(OC)c2)cc1`, for which the pIC50 in assay [1] was 4.37; in assay [2], 4.97; in assay [3], 4.23; in assay [4] it was less than 4.22. The inhibition in the assay filed under Sus scrofa amounted to 12%.
For `COc1ccc(C(=O)CSc2nnc(-c3cc(OC)c(OC)c(OC)c3)n2-c2ccc(OC)cc2)cc1`, the pIC50 in assay [1] was less than 4.22; in assay [2], 4.74; in assay [3], less than 4.22; in assay [4], less than 4.22. For the same compound, the inhibition in the assay listed under Sus scrofa stood at 30%.
For `COc1cc(-c2nnc(SCC(=O)c3ccc4ccccc4c3)n2-c2ccc(N(C)C)cc2)cc(OC)c1OC`, the pIC50 in assay [1] is less than 4.22; in assay [2], less than 4.22; in assay [3], 4.74; in assay [4], 4.26. Also, the inhibition in the assay listed under Sus scrofa turned out to be 26%.
On to `COc1cc(-c2nnc(S)n2-c2ccc(N(C)C)cc2)cc(OC)c1OC`, for which the pIC50 in assay [1], in assay [2], in assay [3] and in assay [4] was less than 4.22 each time.
`COc1cc(-c2nnc(SCc3ccc(F)cc3)n2-c2ccc(N(C)C)cc2)cc(OC)c1OC`: the negative logarithm of the IC50 (pIC50) in assay [1] is 4.35; in assay [2], 4.58; in assay [3], 4.33; in assay [4], less than 4.22.
Take `COc1cc(-c2nnc(SCC(=O)c3ccc(F)cc3)n2-c2ccc(N(C)C)cc2)cc(OC)c1OC`: the pIC50 in assay [1] was 4.11; in assay [2], less than 4.22; in assay [3], 4.37; in assay [4] it was 4.51.
For `COc1ccc(C(=O)CSc2nnc(-c3cc(OC)c(OC)c(OC)c3)n2-c2ccc(N(C)C)cc2)cc1O`, the pIC50 was less than 4.22 in assay [1], less than 4.00 in assay [2], less than 4.00 in assay [3] and less than 4.00 in assay [4].
Take `COc1cc(-c2nnc(SCc3ccccc3)n2-c2ccc(N(C)C)cc2)cc(OC)c1OC`: the pIC50 in assay [1] is less than 4.22; in assay [2] it was less than 4.22; in assay [3] it was 4.25; in assay [4], 4.27.
Turning to `COc1ccc(/C=C\c2cc(OC)c(OC)c(OC)c2)cc1O` [COMBRETASTATIN A4], the negative-log IC50 (pIC50) was 5.71 in assay [1], 5.28 in assay [2], 4.66 in assay [3] and 5.21 in assay [4]. In the assay filed under Sus scrofa, the inhibition is 80%.
Regarding `CCSc1nnc(-c2cc(OC)c(OC)c(OC)c2)n1-c1ccc(N(C)C)cc1`, the pIC50 is less than 4.22 in assay [1], less than 4.22 in assay [2], 4.34 in assay [3] and less than 4.22 in assay [4].
For `COc1ccc(-n2c(S)nnc2-c2cc(OC)c(OC)c(OC)c2)cc1`, the pIC50 in assay [1] is less than 4.22; in assay [2] it was 4.24; in assay [3], less than 4.22; in assay [4] it was less than 4.22.

A word on the pIC50: it is the negative decadic logarithm of the IC50, by convention in mol/L. The term inhibition denotes the relative decrease from the control value, in per cent.
